ChEMBL document CHEMBL3217420, “Design, synthesis and initial biological evaluation of a novel pladienolide analog scaffold” (Medchemcomm, 2011)
pIC50: −log10 of the molar value. Activity calls are given as the source filed them. The calls are words filed in the database; no cut-off is given here.

Assays:
Format in all cases: functional, cell-based
[1] = tested on: SK-MEL-2; experiment: Modulation of MDM2 mRNA splicing in human SK-MEL-2 cells assessed as formation of two spliced MDM2 mRNA variants at 10 uM after 6 hrs by blotting assay
How it was run: (§1)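 SK-MEL-2 melanoma cells were exposed to DMSO vehicle or to the designated compound concentrations for 6 hours. MDM2 mRNA was then examined for the properly spliced form and for alternatively spliced variant forms.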

[2] = tested on: SK-MEL-2; experiment: Modulation of MDM2 mRNA splicing in human SK-MEL-2 cells assessed as increase in properly spliced MDM2 mRNA at 1 uM after 6 hrs by blotting assay; how it was run: as §1
[3] = tested on: SK-MEL-2; experiment: Cytotoxicity in human SK-MEL-2 cells assessed as growth inhibition after 72 hrs by XTT assay; conditions: SK-MEL-2, 72 h
How it was run: (§2)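 XTT assay after 72 h continuous compound exposure. IC50 is the concentration that inhibits growth to 50% of the DMSO vehicle-treated control. It was calculated by sigmoidal fitting of dose-response curves. Values are mean ± standard error of 3 independent experiments.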

[4] = tested on: MOLT-4; experiment: Cytotoxicity in human MOLT4 cells assessed as growth inhibition after 72 hrs by XTT assay; conditions: MOLT-4, 72 h; how it was run: as §2
[5] = tested on: NCI-H226; experiment: Cytotoxicity in human NCI-H226 cells assessed as growth inhibition after 72 hrs by XTT assay; conditions: NCI-H226, 72 h; how it was run: as §2
[6] = tested on: PC-3; experiment: Cytotoxicity in human PC3 cells assessed as growth inhibition after 72 hrs by XTT assay; conditions: PC-3, 72 h; how it was run: as §2
[7] = Cytotoxicity in human JeKo1 cells assessed as growth inhibition after 72 hrs by XTT assay; conditions: JeKo-1, 72 h; how it was run: as §2
[8] = tested on: MCF7; experiment: Cytotoxicity in human MCF7 cells assessed as growth inhibition after 72 hrs by XTT assay; conditions: MCF7, 72 h; how it was run: as §2
[9] = tested on: SK-MEL-2; experiment: Modulation of MDM2 mRNA splicing in human SK-MEL-2 cells assessed as formation of two spliced MDM2 mRNA variants at 100 uM after 6 hrs by blotting assay; how it was run: as §1
[10] = tested on: SK-MEL-2; experiment: Modulation of MDM2 mRNA splicing in human SK-MEL-2 cells assessed as increase in properly spliced MDM2 mRNA at 10 to 25 uM after 6 hrs by blotting assay; how it was run: as §1
[11] = tested on: SK-MEL-2; experiment: Modulation of MDM2 mRNA splicing in human SK-MEL-2 cells assessed as formation of two spliced MDM2 mRNA variants at 10 to 100 uM after 6 hrs by blotting assay; how it was run: as §1
[12] = tested on: SK-MEL-2; experiment: Modulation of MDM2 mRNA splicing in human SK-MEL-2 cells assessed as increase in properly spliced MDM2 mRNA at 10 to 100 uM after 6 hrs by blotting assay; how it was run: as §1

SMILES	Activity [1]	Activity [2]	pIC50 [3]	pIC50 [4]	pIC50 [5]	pIC50 [6]	pIC50 [7]	pIC50 [8]	Activity [9]	Activity [10]	Activity [11]	Activity [12]
CC(/C=C/[C@H]1OC(C)(C)C[C@@]2(CO2)[C@@H]1O)=C\C[C@H]1OC[C@@H](NC(=O)/C=C\[C@H](C)OC(=O)C(C)C)CO1	Active	Active	6.15	6.18	< 5.00	5.38	6.54	5.77	–	–	–	–
CC(=O)O[C@H]1/C=C/C[C@@H](/C(C)=C/C=C/CC[C@H]2O[C@@H]2C[C@H](C)O[Si](C)(C)C(C)(C)C)OC(=O)CCCC[C@@]1(C)O	–	–	4.97	4.81	< 4.70	4.74	4.94	4.72	Active	Active	–	–
CC(=O)O[C@H]1/C=C/C[C@@H](/C(C)=C/C=C/CC[C@H]2O[C@@H]2C[C@H](C)O)OC(=O)CCCC[C@@]1(C)O (mixture of isomers)	–	–	< 4.70	–	–	< 4.70	< 4.70	–	–	–	–	–
CC(=O)O[C@@H](C)/C=C\C(=O)N[C@H]1CC[C@@H](C/C=C(C)/C=C/[C@H]2OC(C)(C)C[C@@]3(CO3)[C@@H]2O)CC1	–	–	6.41	6.74	< 5.00	5.69	6.96	6.14	–	–	–	–
COc1ccc(COC/C=C(\C)[C@@H]2C/C=C/[C@H](OC(C)=O)[C@](C)(O)CCCCC(=O)O2)cc1	–	–	< 4.70	–	–	–	–	–	–	–	inactive	Active
